Screening data (PubChem)
Pyk2 oligo antag: antagonists of human Pyk2 oligomerization | Q14289 | Q293 cells, Pyk2 FERM NanoBiT luminescence; hits give low values | z-score (the deposit names both 25 µM and 10 µM) | 99,000 compounds, 0.83% hits | AID 1347419;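 active = Z-score of -3 or lower, scaled per plate to the spread of control and sample wells; inactive = z-score above -3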;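 note: negative z-score means lost luminescence so less FERM oligomerization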
PostGolgi yeast: growth inhibition of a yeast mutant, post-Golgi transport screen | post-Golgi transport phenotypic cell assay | inhibition, % at 10 µM | 98,000 compounds, 0.9% hits;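 note: yeast cells grown in 1536-well plates; yeast grown about 18 h at 30C before absorbance read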
PostGolgi ctrl: inhibits growth of the yeast control strain | inhibition, % at 10 µM | 98,000 compounds, 5% hits | efflux-deficient yeast background strain, growth absorbance A615, 16 h | AID 738
Ecoli WT expand: E. coli BW25113 growth inhibition, expanded screen | OD600 absorbance | growth inhibition, % at 100 µM | 98,000 compounds, 0.15% hits;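 active = growth inhibition above about 50% at one test dose, limit read from the data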;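 note: growth measured after 20 h incubation at 37 °C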
tolC growth inh: growth inhibitors of E. coli BW25113 tolC mutant. OD615. growth inhibition, % at 10 µM (by protocol). 65,000 compounds, 2.2% hits. AID 573;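 active = growth inhibition at or above a cutoff equal to the mean over every tested compound plus 3 SD, cut at about 60% in these data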;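 note: growth measured after 20 h incubation at 37 °C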
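Test system: E. coli BW25113 ΔtolC::kan bacteria | Medium: Kanamycin-containing LB broth (50 µg/mL) | Dosing: One dose of 10 µM final | Times: 20 h incubation with compound, 37 °C | Detection: Optical density read at 615 nm | Read-out basis: Percent growth inhibition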
Calb biofilm kill: kills Candida albicans biofilms | C. albicans biofilm + clotrimazole, Alamar Blue | inhibition, % at 6 µM | 85,000 compounds, 0.14% hits | AID 834;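 active = inhibition above 20%; inactive = inhibition below 20%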;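 note: preformed 24 hr biofilms exposed to compound for 48 hr; 0% = biofilm without compound and 100% = blank killed by clotrimazole plus chlorhexidine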
Numbers without * were called inactive; x = no result shown. Hits are enriched below; roughly 6.5% of the tested compounds scored in any of these assays. Cut-off read from the data, not from the text of the source, unless noted: active = inhibition above about 30%; inactive = the rest.

SMILES	Pyk2 oligo antag	PostGolgi yeast	PostGolgi ctrl	Ecoli WT expand	tolC growth inh	Calb biofilm kill
CCn1c(=O)c(C(=O)Nc2cnccn2)c(O)c2ccccc21	x	x	x	x	19.4	9.4
CC(C)C(=O)N(c1cc2sc(=O)oc2c2ccccc12)S(=O)(=O)c1cccs1	-0.93	10.2	67.2*	-3.0	x	5.7
CC(C)OCCCN1C(=O)c2[nH]nc(-c3ccccc3O)c2C1c1cccc(Cl)c1 (stereo not drawn)	-3.23*	12.5	18.1	-4.0	52.4	8.3
Cc1cccc(-c2nc(CSCC(=O)N3CCN(Cc4ccc5c(c4)OCO5)CC3)c(C)o2)c1	1.55	15.0	21.9	-10.0	60.2	6.6
COc1ccc(-c2nnc(NC(=O)c3cc(Cl)ccc3Cl)o2)cc1	x	13.2	15.9	1.0	98.1*	9.3
C=CCNC(=O)c1ccc(C(=O)c2ccccc2)cc1	-0.1	-0.8	3.7	6.0	3.6	1.8
CCc1nnc(NC(=O)CSc2nc(C)c3c(c2C#N)CCCC3)s1	-3.37*	8.4	17.5	-2.0	7.0	4.6
CCn1cc(C(=O)NC2CCCC2)c(=O)c2cc(S(=O)(=O)N3CCOCC3)ccc21	x	x	x	x	4.1	3.1
Cc1ccc(S(=O)(=O)NC(C)(C)CSc2nnc(Nc3ccccc3)s2)cc1	-2.75	3.4	34.1*	-14.0	x	4.8
Cc1c(NC(=O)CN2CCN(C(c3ccccc3)c3ccccc3)CC2)c(=O)n(-c2ccccc2)n1C	-3.52*	-8.5	7.0	4.0	3.8	3.6
COc1ccc(C2SCC(=O)N2CC23CC4CC(CC(C4)C2)C3)cc1 (stereo not drawn)	-0.72	15.9	59.6*	-8.0	x	0.6
CCCOc1ccc(C(=O)NNC(=S)NC(C)=O)cc1	-0.17	47.1*	31.7*	88.0*	x	x
O=c1cc2[nH]c3ccccc3c(=O)n2nc1-c1ccccc1	-3.09*	3.8	2.7	-6.0	x	x
Cc1ccc(S(=O)(=O)N(C)Cc2ccc(-c3nnc4n3CCC4)cc2)cc1	-1.09	-0.6	32.8*	-3.0	8.6	9.7
O=C(COC(=O)c1ccc(Br)o1)NCc1ccco1	-0.25	x	x	x	-10.9	-2.9
O=C(Nc1ccccc1)Nc1cccc(Cl)c1	-0.89	-5.9	23.6	29.0	x	2.9
O=c1[nH]c2ccccc2n1Cc1ccc(Cl)cc1	0.23	5.9	9.0	19.0	x	4.7
CCOC(=O)c1c(NC(=O)CSc2nc3cccnc3n2C)sc(C(C)=O)c1C	-0.82	-1.8	36.5*	-1.0	18.1	12.2
COc1ccc2c(c1)C(=NO)c1cc(OC)ccc1-2	-1.08	-7.1	46.4*	3.0	43.5	2.8
O=C(O)CSc1cccc[n+]1[O-]	0.7	3.3	0.2	3.0	x	x
CC(C)C12CN3CC(C(C)C)(CN(C1)C3c1ccccc1)C2O (stereo not drawn)	0.78	6.3	-6.0	-3.0	7.9	3.9
Cc1cccc(C)c1NC(=S)N/N=C/c1ccc(OCCC(C)C)cc1	-0.65	2.2	14.2	-4.0	x	x
O=c1[nH]c(SCc2ccccc2Cl)nc2c1CCCC2	-2.3	-2.6	10.2	-1.0	2.0	5.0
Cc1cc(NCCC(C)C)n2nc(C)c(-c3ccccc3)c2n1	-1.37	-1.2	52.6*	10.0	x	7.6
COc1cc(OC)cc(C(=O)Nc2ccc(-n3cnnn3)c(C)c2)c1	-0.44	5.9	13.2	3.0	-2.3	5.8
SMILES	Pyk2 oligo antag	PostGolgi yeast	PostGolgi ctrl	Ecoli WT expand	tolC growth inh	Calb biofilm kill
CCOC(=O)c1c(NS(=O)(=O)Cc2ccccc2)sc2c1CCCC2	-0.01	5.5	36.4*	5.0	x	3.5
CO/N=C(\c1nonc1N)N1CCN(c2ccc([N+](=O)[O-])cc2Cl)CC1	0.12	0.3	32.3*	-8.0	x	x
Cc1noc(C)c1COc1ccc(C(=O)OCc2nnc(-c3ccc(Cl)cc3)o2)cc1	3.34	21.5	11.8	-25.0	33.4	0.7
O=C(Cn1ncc2c(=O)oc3ccccc3c21)N1CCc2ccccc2C1	x	-1.1	-16.0	7.0	0.6	22.4*
Cn1c(Cn2cnc3ccccc32)nnc1SCc1ccccc1	1.29	-2.7	29.0	6.0	-7.3	4.0
COc1cccc(C2=NOC(C(=O)Nc3ccccc3SC)C2)c1 (stereo not drawn)	-2.2	4.0	4.5	0.0	x	1.6
CCOC(=O)C1(S(=O)(=O)c2ccc(Cl)cc2)CCN(Cc2ccc(C)cc2)CC1	-0.94	0.2	14.0	-10.0	x	x
CN(C(=O)c1cnccn1)c1nnc(-c2cccnc2)s1	x	x	x	x	-19.4	x
COc1cccc(-c2csc(N3CCN(CC(=O)Nc4ccc5c(c4)OCO5)CC3)n2)c1	-0.06	9.6	7.4	-16.0	29.5	0.9
COc1ccc(-c2nnc(NC(=O)c3ccc(S(=O)(=O)N4CCc5ccccc5C4)cc3)o2)cc1	-2.78	7.0	13.5	-13.0	94.2*	5.0
COc1ccccc1NC(=O)CN1CCN(CC(=O)Nc2ccc(OCc3ccccc3)cc2)CC1	0.24	-2.9	51.2*	-12.0	52.9	3.8
CCN(C1CCCCC1)S(=O)(=O)c1ccc(OC)c(C)c1	-1.19	14.5	35.5*	5.0	91.9*	4.2
CN1CCN(CC(=O)Nc2ccc(Oc3ccccc3)cc2)CC1	0.42	9.7	28.5	1.0	-22.6	3.1
Cc1ccc(N2CCN(C(=O)c3ccccc3NC(=O)/C=C\C(=O)O)CC2)cc1	-0.23	-6.9	5.7	7.0	x	x
C=CCc1cccc(CNc2nc3ccccc3n2C(C)C)c1O	-0.77	-5.0	46.7*	9.0	-8.1	6.7
O=C1N=C(N2CCCCC2)SC1=C1CCCCC1	-0.24	5.0	1.6	1.0	x	4.7
Cc1ccc(-c2nc3cccnc3s2)cc1NS(=O)(=O)c1ccc2c(c1)OCCO2	x	85.5*	97.7*	-5.0	x	6.7
COc1ccc(CCNC(=O)c2ccc(NS(=O)(=O)c3c(C)noc3C)cc2)cc1OC	0.3	3.9	-1.1	1.0	0.0	x
CC12CC3CC(C)(C1)CC(C(=O)NC(=S)N1CCOCC1)(C3)C2	1.52	-0.5	1.1	11.0	x	x
COc1ccccc1CC(NC(C)=O)C(=O)N1CCN(C(=O)Nc2ccccc2Cl)CC1 (stereo not drawn)	0.43	1.9	6.8	-1.0	-30.4	6.8
COc1cc(/C=N/NC(=O)c2cncc(Br)c2)ccc1OC(=O)c1ccc2c(c1)OCO2	x	-7.4	-3.4	-13.0	x	x
Cc1cccc(N(CC(=O)NCc2ccc3c(c2)OCO3)C(=O)CCC(=O)Nc2ccccn2)c1C	-3.15*	1.7	3.1	-5.0	2.6	x
Cc1ccc(CN2CC34C=CC(O3)C(C(=O)NCc3ccc5c(c3)OCO5)C4C2=O)cc1 (stereo not drawn)	-0.32	-1.9	4.9	3.0	15.9	-0.8
COCCNC(=O)c1ccc2c(c1)NC(=O)CS2	-0.1	0.5	0.4	4.0	-9.1	12.8
OC1CCN(c2c3c(nc4cc(-c5cccc(F)c5)nn24)CCCC3)CC1	-2.4	-0.2	87.5*	3.0	13.1	3.6
COc1ccccc1N1CCN(C(=O)COc2ccc(C)cc2Br)CC1	-0.68	-0.6	34.8*	-9.0	69.5*	5.1
Cc1ccc(C2C(C(=O)c3ccco3)=C(O)C(=O)N2c2nnc(C)s2)cc1 (stereo not drawn)	-0.46	-4.7	4.1	2.0	x	4.5
